Measured values: ChEMBL document CHEMBL4725241, “Discovery of BMS-986235/LAR-1219: A Potent Formyl Peptide Receptor 2 (FPR2) Selective Agonist for the Prevention of Heart Failure” (J Med Chem, 2020)
pEC50, pIC50: −log10 of the molar value. Calls of active or inactive are those of the source. The calls are words filed in the database; no cut-off is given here.

Tests used:
Cytochrome P450 3A4 = Cytochrome P450 3A4 (Homo sapiens, UniProt P08684); experiment: Inhibition of recombinant human CYP3A4; type: ADME
fMet-Leu-Phe receptor [1] = target: T1, fMet-Leu-Phe receptor (Homo sapiens, UniProt P21462); experiment: Agonist activity at human FPR1 expressed in CHO cells assessed as reduction cAMP accumulation incubated for 1 hr by TR-FRET assay; type: functional, cell-based
T1 sequence (P21462 whole entry): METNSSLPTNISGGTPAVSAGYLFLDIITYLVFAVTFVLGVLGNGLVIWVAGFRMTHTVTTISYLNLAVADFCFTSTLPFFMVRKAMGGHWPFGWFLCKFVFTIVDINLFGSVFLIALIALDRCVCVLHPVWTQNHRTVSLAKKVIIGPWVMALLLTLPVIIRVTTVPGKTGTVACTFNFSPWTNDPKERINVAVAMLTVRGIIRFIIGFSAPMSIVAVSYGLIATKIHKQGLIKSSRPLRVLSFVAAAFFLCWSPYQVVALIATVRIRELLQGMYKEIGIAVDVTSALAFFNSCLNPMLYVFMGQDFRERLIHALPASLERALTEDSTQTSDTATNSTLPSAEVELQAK
Summary of the method: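 CHO cells overexpressing the receptor were used, 2,000 hFPR2 or 4,000 hFPR1 cells/well. Cells were incubated 30 min at room temperature with compound (1.7 nM-100 µM, 1% DMSO), IBMX 200 µM and forskolin (5 µM for FPR2, 10 µM for FPR1) in DPBS/0.1% BSA. cAMP was read by HTRF after 1 h lysis against a standard curve. Data were fitted to a 4-parameter logistic, average of ≥2 occasions.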

fMet-Leu-Phe receptor [2] = target: T2, fMet-Leu-Phe receptor (Mus musculus, UniProt P33766); experiment: Agonist activity at mouse FPR1 expressed in CHO cells assessed as reduction cAMP accumulation incubated for 1 hr by TR-FRET assay; type: functional, cell-based
T2 sequence (P33766 whole entry): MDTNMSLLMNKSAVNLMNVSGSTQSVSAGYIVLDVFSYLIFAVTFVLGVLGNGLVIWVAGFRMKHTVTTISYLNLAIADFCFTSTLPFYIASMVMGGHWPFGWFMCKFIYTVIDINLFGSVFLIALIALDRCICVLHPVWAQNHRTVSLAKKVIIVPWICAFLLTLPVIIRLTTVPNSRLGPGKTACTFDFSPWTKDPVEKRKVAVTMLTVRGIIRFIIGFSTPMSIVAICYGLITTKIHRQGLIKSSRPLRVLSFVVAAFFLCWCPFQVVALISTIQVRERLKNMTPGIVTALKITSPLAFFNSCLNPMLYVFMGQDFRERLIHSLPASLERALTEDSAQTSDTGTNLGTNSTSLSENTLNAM

[3] = target: T3, N-formyl peptide receptor 2 (Homo sapiens, UniProt P25090); experiment: Agonist activity at human FPR2 expressed in CHO-K1 cells assessed as stimulation of beta-arrestin recruitment; type: cell-based
T3 sequence (P25090 whole entry): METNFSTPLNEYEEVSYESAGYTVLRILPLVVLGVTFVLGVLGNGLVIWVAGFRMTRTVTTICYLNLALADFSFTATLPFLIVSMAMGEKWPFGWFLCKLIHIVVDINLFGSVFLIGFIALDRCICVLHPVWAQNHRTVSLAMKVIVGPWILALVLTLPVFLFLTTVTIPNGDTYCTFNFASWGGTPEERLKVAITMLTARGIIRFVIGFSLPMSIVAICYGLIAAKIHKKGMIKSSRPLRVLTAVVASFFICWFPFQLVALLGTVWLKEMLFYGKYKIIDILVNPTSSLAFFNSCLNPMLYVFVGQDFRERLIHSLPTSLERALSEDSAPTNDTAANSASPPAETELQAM

Mus musculus [4] = experiment: Cardioprotective activity in C57BL/6 mouse model of LAD coronary artery ligation-induced myocardial infarction assessed as reduction in LV chamber area at 0.3 mg/kg, po and measured after 28 days; type: functional, organism-based; details: time 28.0 day
Summary of the method: (§1)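 Male C57BL/6 mice (10-12 weeks) underwent permanent LAD ligation under ketamine/xylazine, with shams having an untightened suture. Compound (0.3 mg/kg/d) or vehicle was given by oral gavage once daily (5 mL/kg) from post-MI day 4 for 24 days. Endpoints were taken at 28 days post-MI; scar length was quantified from LV cross sections.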

Mus musculus [5] = experiment: Cardioprotective activity in C57BL/6 mouse model of LAD coronary artery ligation-induced myocardial infarction assessed as reduction in heart weight at 0.3 mg/kg, po and measured after 28 days; type: functional, organism-based; details: time 28.0 day; summary of the method: as §1
[6] = Volume of distribution at steady state in Crl:CD(SD) rat at 1 mg/kg, iv by LC-MS/MS analysis; type: ADME, organism-based; details: in vivo, read-out: Vdss
Summary of the method: (§2)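 Male animals received intravenous solution in DMSO/PEG400/saline (5/47.5/47.5). EDTA plasma was extracted with methanol/acetonitrile (1:1) plus internal standard and quantified by LC-MS/MS. AUC0-inf was calculated by the trapezoidal rule with terminal-phase kel extrapolation.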

[7] = Volume of distribution at steady state in cynomolgus monkey at 1 mg/kg, iv by LC-MS/MS analysis; type: ADME, organism-based, Macaca fascicularis; details: in vivo, read-out: Vdss; summary of the method: as §2
[8] = Half life in Crl:CD(SD) rat at 1 mg/kg, po by LC-MS/MS analysis; type: ADME, organism-based; details: in vivo
Summary of the method: (§3)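 Male animals dosed orally with a suspension in 0.5% MC. Blood was taken into EDTA 2K capillaries and plasma was stored frozen. Plasma was mixed with methanol/acetonitrile (1:1) plus internal standard, centrifuged, and drug was measured by LC-MS/MS. AUC0-inf was obtained by the trapezoidal rule, extrapolated with kel from the terminal phase. t1/2 = ln2/kel.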

[9] = Half life in Beagle dog at 1 mg/kg, po by LC-MS/MS analysis; type: ADME, organism-based, Canis lupus familiaris; details: in vivo; summary of the method: as §3
[10] = AUC (0 to infinity) in Crl:CD(SD) rat at 1 mg/kg, po by LC-MS/MS analysis; type: ADME, organism-based; set-up: time infinity, route oral, dose 1 mg/kg; details: in vivo; summary of the method: as §3
[11] = AUC (0 to infinity) in Beagle dog at 1 mg/kg, po by LC-MS/MS analysis; type: ADME, organism-based, Canis lupus familiaris; set-up: route oral, time infinity, dose 1 mg/kg; details: in vivo; summary of the method: as §3
[12] = Oral bioavailability in cynomolgus monkey at 3 mg/kg by LC-MS/MS analysis; type: ADME, organism-based, Macaca fascicularis; details: in vivo
Summary of the method: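 Oral bioavailability = (AUC0-inf,po/dose po)/(AUC0-inf,iv/dose iv) × 100. Oral dosing used a 0.5% MC suspension. IV dosing used a DMSO/PEG400/saline (5/47.5/47.5) solution, with CD1(ICR) mice for the iv arm. Plasma drug levels were measured by LC-MS/MS after methanol/acetonitrile extraction with internal standard.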

[13] = Clearance in human liver microsome at 0.1 umol/l and measured for 60 mins by LC-MS/MS analysis; type: ADME; details: microsomes, 1 h, 0.1 µM, dose 0.1 µmol/L
Summary of the method: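 Liver microsomes (1 mg protein/mL final) with an NADPH regenerating system were preincubated 5 min at 37°C, then given 0.1 µmol/L compound. Samples were taken at 0-60 min, quenched in methanol/acetonitrile with internal standard, and analysed by LC-MS/MS. Runs were in triplicate. kel came from 5-30 min points. CLint = kel/protein concentration (mL/min/mg protein).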

Chain of Cytochrome P450 3A4 (P08684 whole entry): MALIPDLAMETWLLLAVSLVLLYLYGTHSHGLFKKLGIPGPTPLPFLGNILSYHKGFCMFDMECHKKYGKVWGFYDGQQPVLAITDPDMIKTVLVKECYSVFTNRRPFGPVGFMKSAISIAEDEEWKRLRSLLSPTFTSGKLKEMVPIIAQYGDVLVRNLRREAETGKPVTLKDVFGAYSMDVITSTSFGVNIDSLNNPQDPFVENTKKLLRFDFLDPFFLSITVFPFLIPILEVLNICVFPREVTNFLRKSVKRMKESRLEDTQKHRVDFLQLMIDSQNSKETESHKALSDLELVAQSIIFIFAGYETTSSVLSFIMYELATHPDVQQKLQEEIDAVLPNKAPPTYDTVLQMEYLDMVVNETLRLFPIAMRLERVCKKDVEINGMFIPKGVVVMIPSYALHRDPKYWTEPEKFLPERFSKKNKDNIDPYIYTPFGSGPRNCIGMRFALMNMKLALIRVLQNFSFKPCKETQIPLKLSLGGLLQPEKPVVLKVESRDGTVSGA

pIC50 (Cytochrome P450 3A4): < 4.70
pEC50 (fMet-Leu-Phe receptor [1]): 6.40
pEC50 (fMet-Leu-Phe receptor [2]): 6.30
pEC50 [3]: 6.89
Vd [6]: 3 L/kg
Vd [7]: 1.2 L/kg
half-life [8]: 3.8 h
half-life [9]: 2.5 h
AUC(0-inf) [10]: 0.64 µM·h
AUC(0-inf) [11]: 5.7 µM·h
bioavailability [12]: 49%
CLH [13]: 3.3 µL/min/mg
Compound: COc1cc(F)c([C@@H]2CNC(=O)[C@H]2NC(=O)Nc2ccccc2)c(F)c1 [BMS-986235]
Activity (Mus musculus [4]): Active
Activity (Mus musculus [5]): Active
